# Screening results (PubChem BioAssay)
# A selection: hits, their analogues and other compounds. The true share with any hit is near 2.6%.
# RAM network inh: blocks the yeast RAM network; 1.8% of 190,000 active; AID 868; S. cerevisiae dse1pr::URA3 reporter, 5-FOA growth OD615, 2 d; analog-sensitive cbk1-as2 kinase mutant strain; inhibition, % at 50 µM;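 active means inhibition above a set limit, 3 SD over mean compound inhibition, cut at about 8.4% in these data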;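 further: 0% = DMSO-only wells with no growth and 100% = 10 µM 1-NA-PP1 full growth; inhibition rescues growth on 5-FOA so higher OD means more RAM inhibition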
# BB579 growth dn: reduces growth of yeast BB579 in restrictive medium; inhibition, % at 10 µM; AID 804; 0.51% of 140,000 active; S. cerevisiae BB579 growth, OD615, 48 h;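 active means inhibition above a set limit, 3 SD over the mean compound inhibition, cut at about 44% in these data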
#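 Assay system: S. cerevisiae DeaD strain BB579 yeast. Medium: CSMM-D restrictive synthetic medium containing dextrose (glucose). Times: 4 h cell preincubation, 48 h compound exposure, 30 °C humidified. Signal: OD615 turbidity measurement. Benchmarks: positive control amphotericin B 10 µg/mL.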
# Yeast lifespan up: yeast lifespan extension; S. cerevisiae growth with nicotinamide, OD615; deaD strain in restrictive glucose medium; inhibition of the nicotinamide effect, % at 10 µM; 0.68% of 130,000 active; AID 775;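 active means inhibition above a set limit, placed 3 SD over the median of all compounds, cut at about 26% in these data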;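 further: 0% = nicotinamide-treated wells and 100% = cells grown without nicotinamide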
#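 Test system: DeaD-strain S. cerevisiae / Buffer or medium: restrictive glucose medium / Also added: nicotinamide 1.5 mM / Doses: one concentration, 10 µM, DMSO 0.25% / Schedule: 48 h at 30 °C / Signal: OD615 measurement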
# The depositor's hits bear a star; . = no result shown.
SMILES,RAM network inh,BB579 growth dn,Yeast lifespan up
O=C(Nc1ccccc1)C1=C[C@H](c2csc3ccccc23)C[C@H](OCc2ccc(CO)cc2)O1,5,.,.
CCN(CC)CC(=O)Nc1sc(C)c(C)c1C(=O)c1ccc(C)cc1,2,.,.
CCCCn1c(=O)c(CCC(=O)OCC(=O)Nc2ccc(F)c(Cl)c2)nc2ccccc21,4,-13,1
Cc1nn(-c2ccccc2)c(Cl)c1/C=C1\C(=O)N(C)C(=S)N1C,2,.,.
COc1cccc(N2CCN(C(=O)CCNS(=O)(=O)c3ccc4c(c3)c(=O)n(C)c(=O)n4C)CC2)c1,0,.,.
CCOC(=O)C1C(=O)NC(SCC(=O)OC)=C(C#N)C1c1ccccc1OCC (stereo unspecified),1,-30,-3
O=S(=O)(Nc1ccccn1)c1cnc(Cl)c(Br)c1,1,-24,-6
C/C(=N/NC(=O)Cc1cccs1)c1ccco1,1,-50,-5
Cn1c2ccccc2c2cc(C(=O)O)ccc21,3,77*,-12
COc1ccc(/C=C\C(=O)NCc2ccc3[nH]c(C)cc3c2)cc1OC,10*,-38,-1
Cc1cc(OCc2ccc(C(=O)NN=C3CCCC3)cc2)ccc1Cl,0,97*,-6
O=S(=O)(c1ccccc1)c1ncc(C(F)(F)F)cc1Cl,9.8*,.,.
COC(=O)c1cccc(NC(=O)c2nn(C(C)C)c(=O)c3ccccc23)c1,2,-29,-4
Cc1ccc(-n2nnc3c(=O)n(CC(=O)N4CCC(C)CC4)cnc32)cc1,-1,43*,-5
COc1ccc(N(C(=O)C(C)C)S(=O)(=O)c2ccc(Cl)cc2)cc1,5,-50,51*
Cc1ccc(O)c(C(=O)c2cc(C(=O)NCCc3ccccc3)c(=O)n(CCc3ccccc3)c2)c1,8.9*,-19,3
Cc1ccc(-n2c(SCC(=O)NCc3ccco3)nc3sc4c(c3c2=O)CC(C)(C)SC4)cc1,10*,-66,25
c1ccc(-c2ccc3c(c2)c2c4n3CCN=C4CCC2)cc1,0,4,-34
CCOC(=O)c1ccc(NC(=O)C(C)Sc2nc(O)c(-c3ccccc3)c(=O)[nH]2)cc1 (stereo unspecified),3,.,.
CCOC(=O)c1c(-c2ccccc2)csc1NC(=O)CCN1CCOCC1,0,22,-8
Cc1cc(NC(=O)COC(=O)[C@@H](NS(=O)(=O)c2ccccc2)C(C)C)no1,2,.,.
COc1ccc(CNc2nc(SCc3cc(=O)n4cc(Cl)ccc4n3)nc3ccccc23)cc1,1,-19,5
O=[N+]([O-])c1cc(CN2CCCC2)ccc1Sc1ccc(Cl)cc1,2,.,.
CCCn1c(C)cc(C(=O)COc2ccc(S(=O)(=O)N(CC)CC)cc2[N+](=O)[O-])c1C,8.4*,-47,3
Cc1nn(Cc2ccccc2)c(C)c1NC(=O)Cn1nc([N+](=O)[O-])c(Cl)c1C,0,-21,-4
SMILES,RAM network inh,BB579 growth dn,Yeast lifespan up
COc1ccc(Cn2nnnc2C(CC(C)C)N2CCN(c3ccccc3)CC2)cc1 (stereo unspecified),2,-7,-10
COc1ccc(CCN2C(=O)C(Oc3ccccc3)C2c2ccc3c(c2)OCO3)cc1 (stereo unspecified),4,-14,2
COC(=O)C/C(O)=C(/N=Nc1cccc(C(F)(F)F)c1)C(=O)OC,3,.,.
CC(C)(C)C1CCc2[nH]nc(C(=O)O)c2C1 (stereo unspecified),1,-33,62*
O=C(Cn1cc(C(=O)c2ccco2)c2ccccc21)Nc1ccccc1,2,-16,-17
CNC(=O)C1CC(=O)N(Cc2ccccc2)C(=Nc2ccc(OC)cc2)S1 (stereo unspecified),2,-5,14
CC(C)CC1CC(C)(c2csc(NNC(=O)c3ccccc3)n2)OC1=O (stereo unspecified),4,.,.
Clc1ccccc1-c1nnc2sc(CCc3ccccc3)nn12,1,-13,-12
C=CCn1c(SC)nc2sc3c(c2c1=O)CCc1ccccc1-3,9.0*,-37,-5
CCOc1ccccc1CNCCOC,-1,.,.
CCOC(=O)c1c(C)[nH]c(C)c1C(=O)COC(=O)c1ccc(S(=O)(=O)N(CC)CC)cc1,8.7*,-38,-13
CCCC(=O)OCC(=O)NCc1ccc(Cl)cc1,0,.,.
O=C1/C(=C/c2cccnc2)CCC/C1=C\c1cccnc1,0,2,74*
COC(=O)c1cn(CCOc2ccc(C)cc2)c2ccccc12,6,-43,-22
CCOC(=O)C1C(=O)NC(SCC(=O)Nc2nccs2)=C(C#N)C1c1ccccc1OCC (stereo unspecified),1,-10,27*
NNC(=O)c1cccc(COc2ccc(Br)cc2)c1,0,78*,-8
CN1/C(=C\C(=S)NC(=O)c2cccc(Br)c2)C(C)(C)c2ccccc21,8.9*,22,-3
CCOc1ccc(-c2n[nH]c(C)c2-c2ccccc2OC)c(O)c1,3,-1,-4
Cc1ccc(/C(O)=C/C(=O)C(=O)NNC(=O)C(O)(c2ccccc2)c2ccccc2)cc1,1,-36,.
O=C(COC(=O)c1cc[n+]([O-])cc1)NCCc1ccc(Cl)cc1Cl,2,.,.
COc1ccc(C(C(=O)Nc2ccc(C(C)C)cc2)N(C)C(=O)c2ccc(=O)[nH]c2)cc1 (stereo unspecified),9.0*,.,.
O=C(COc1ncnc2ccccc12)c1ccc(Cl)cc1,1,.,.
C/C(=C\c1ccccc1)C(=O)Nc1ccc(S(=O)(=O)Nc2ncccn2)cc1,4,.,.
O=C(NCc1ccco1)c1cc(C(=O)C2CCCCC2)c[nH]1,3,-56,96*
COc1ccc(NC(=O)C2CCN(S(=O)(=O)c3ccc(C)cc3)CC2)cc1OC,3,-37,-6
SMILES,RAM network inh,BB579 growth dn,Yeast lifespan up
COc1ccc([C@H]2[C@H](C(=O)OC(C)(C)C)N3N=Cc4ccccc4C3C23C(=O)c2ccccc2C3=O)c(OC)c1 (stereo partly specified),9.3*,-12,7
CCCCCC(=O)NNC(=O)c1ccc(F)cc1,-1,-24,1
Cc1noc(C)c1COc1ccc(C(=O)Nc2ccccc2)cc1,4,.,.
COc1ccc(CNC(=O)c2n[nH]c3ccccc23)cc1OC,3,.,.
COc1ccc(NS(=O)(=O)c2cccc(NC(=O)c3cnccn3)c2)cc1Br,-1,.,.
COc1ccc(N2C(=O)C(CC(=O)Nc3ccccc3)N(CCc3ccc(OC)c(OC)c3)C2=O)cc1 (stereo unspecified),4,.,.
Cc1cccc(/C(N)=N/OC(=O)c2ccc(F)cc2)c1,-1,95*,-10
OC(CNCC1CCCO1)Cn1c2ccc(Cl)cc2c2cc(Cl)ccc21 (stereo unspecified),-1,-66,-33
COc1cc(OC)nc(Oc2ccccc2C(=O)Oc2ccc(Cl)cc2)n1,7,-83,4
COCCN1C(=O)c2cc(C(=O)Nc3ccc(OC)c(OC)c3)ccc2C1Nc1ccc(OC)c(OC)c1 (stereo unspecified),4,.,.
N#CCOC(=O)C1CSC2(c3ccc(Br)cc3)CCC(=O)N12 (stereo unspecified),2,.,.
Cc1cccc(CNC(=O)CCc2nnc(C3CCCCC3)o2)c1,3,.,.
Nc1[nH]nc2nc3ccccc3cc12,1,.,.
CCOc1ccc(C(=O)N2CCSC2=S)cc1,-1,-37,.
Cc1ccc(S(=O)(=O)N(CC(=O)NCCC2=CCCCC2)Cc2ccccc2F)cc1,8,-32,19
O=C(COc1ccc2oc(-c3ccco3)cc(=O)c2c1)N1CCCCC1,0,.,.
COc1ccc(N=c2oc3cc(O)ccc3cc2C(=O)NCC2CCCO2)cc1 (stereo unspecified),4,-83,-8
